Compound activity deposited in PubChem BioAssay by SRMLSC.
The sample as a whole holds a higher share of hits than the screen did.
PTEN del growth: PTEN-deleted cell growth suppression | 140,000 tested, 1.2% active | AID 827 | viability, % at 10 µM | HCT116 PTEN-null viability, CellTiter-Glo, 60 h; stronger effect = lower value;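 active = viability at or below a set limit, 4 SD under the median of all tested compounds, cut at about 3.7% in these data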;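 note: PTEN knockout HCT116 line with beta catenin targeted HCT116 as companion control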
bCat KO growth: beta-catenin-lacking colon tumor cell growth suppression; HCT116 beta-catenin knockout viability, CellTiter-Glo, 60 h; stronger effect = lower value; viability, % at 10 µM; 140,000 tested, 1.5% active;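 active = viability at or under a set limit, the compound median less 4 SD, cut at about 6% in these data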
HUVEC inhibit: human endothelial cell proliferation inhibition; viability, % at 10 µM (by protocol); 86,000 tested, 1.1% active; HUVEC proliferation, CellTiter-Glo luminescence, 72 h; stronger effect = lower value;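 active = viability at or below 30%; inactive = viability above 30%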
H69AR inhibit: blocks growth of human H69AR lung tumor cells. H69AR lung tumor viability, ATP luminescence, 72 h; stronger effect = lower value. viability, % at 10 µM. 85,000 tested, 6% active;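 active = viability at or below 40%; inactive = viability above 40%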;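 note: multidrug resistant small cell line overexpressing MRP-1 efflux transporter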
Lung fibro prol: blocks proliferation of human lung fibroblasts. LL 47 human lung fibroblast viability, ATP luminescence; stronger effect = lower value. viability, % at 10 µM. 85,000 tested, 1.1% active;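 active = viability at or below 50% in the single dose screen; inactive = viability above 50%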;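 note: compound exposure lasted 72 h before the ATP readout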
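Benchmarks: Cell-only wells, no compound | Test system: LL 47 human lung fibroblasts, passage 12 or lower | Input: 1,150 cells/well | Measured by: CellTiter-Glo luminescence measuring cellular ATP | Medium: IMEM, 15% FBS supplement | Schedule: Overnight attachment after seeding, then 72 h compound exposure at 37 °C | Doses: Compound addition at 0.1% DMSO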
A number is an active result; n = inactive; x = not tested or not shown.

SMILES	PTEN del growth	bCat KO growth	HUVEC inhibit	H69AR inhibit	Lung fibro prol
N#CCCn1nnc2ccccc21	n	6.0	n	n	n
CN(c1ccc(C(=O)N2CCN(Cc3ccc4c(c3)OCO4)CC2)cc1)S(=O)(=O)c1ccccc1	n	n	n	n	n
C=CCNc1nc(N(c2ccccc2)c2ccccc2)nc(-n2ccnc2)n1	n	n	n	n	n
N#Cc1cn(Cc2cccc(Cl)c2)c2ccccc12	n	n	n	n	n
COc1ccc(Cl)cc1NC(=S)NCCSc1ccc(C)cc1	n	n	x	x	x
CCOc1ccc(CNC(=O)c2ccc(Sc3ccc(C)cc3)c(NC(C)=O)c2)cc1	n	n	x	x	x
COC(=O)/C(=C(/F)Sc1cc(C)c(O)c(C)c1)C(F)(F)F	n	n	23	2.7	9.3
CSc1cc(-c2ccccc2)n(Cc2ccc(Cl)cc2Cl)c(=O)c1C#N	n	n	n	35.8	n
COc1ccc2[nH]c3nc(SCc4nnc(-c5ccc(C)cc5)o4)nnc3c2c1	n	n	n	18	n
COc1cc(OC)cc(-c2ncc3ccccn23)c1	n	n	n	38.1	n
CCCCCOP(=O)(OCCCCC)C1(NS(=O)(=O)c2ccccc2)C=CC(=O)c2ccccc21 (configuration not stated)	n	n	n	19	n
Cc1ccccc1CSCC(=O)NCc1ccco1	n	n	x	x	x
c1ccc(-c2nc(N3CCCCCC3)nc(-n3ccnc3)n2)cc1	n	n	n	0.9	n
COc1ccc(Br)cc1CNC(C)c1ccccc1 (configuration not stated)	n	n	x	x	x
CCOc1c2ccc(C(=O)NCc3ccc4c(c3)OCO4)cc2nn1CC	n	n	x	x	x
O=C(Nc1nc(-c2cccs2)cs1)c1ccc(Cl)s1	n	n	n	3.6	n
COc1ccc(-c2nnc(NC(=O)c3cc(Cl)ccc3Cl)o2)cc1	n	n	n	30	n
Cc1ccccc1-c1nc(CN2CCC(C(=O)NCCCN3CC(C)CC(C)C3)CC2)c(C)o1 (configuration not stated)	n	n	14	n	n
O=c1[nH]c(=O)n([C@H]2C[C@H](O)[C@@H](CO)O2)cc1F	n	n	n	15	n
CCCCNC(=O)C1CC(c2c(Cl)cccc2Cl)=NO1 (configuration not stated)	n	n	x	x	x
CCOc1ccc(C(=O)NCCn2cc(SCC(=O)Nc3cc(C)on3)c3ccccc32)cc1	n	n	n	32.7	n
O=C(NCc1cccnc1)C1CCCN(Cc2cnn(-c3ccccc3)c2-n2cccc2)C1 (configuration not stated)	n	n	n	n	n
O=C(NCC1OCCc2ccccc21)c1ccc(NC(=O)c2cccc(Br)c2)cc1 (configuration not stated)	n	n	x	x	x
Cc1nc2ccccc2c(=O)n1/N=C/c1cn(-c2ccccc2)nc1-c1cccs1	n	n	n	35	n
CC1CCCC(NC(=S)Nc2ccc(SC(F)F)cc2)C1C (configuration not stated)	n	n	n	9.1	34
SMILES	PTEN del growth	bCat KO growth	HUVEC inhibit	H69AR inhibit	Lung fibro prol
CCCCS/C(=C(/C#N)C(N)=O)c1cc2c([nH]1)CCCC2	n	n	n	5.2	n
CCOC(=O)c1ccccc1OCc1cc(/C=N/n2cnnc2)ccc1OC	n	n	n	35	n
O=c1cc(/C=C/c2cccs2)[nH]c2ccccc12	n	n	n	24.9	n
COc1ccc(Cl)cc1C(=O)NCCN(C)C	n	n	n	n	n
Cc1ccc(NC2=C/C(=N\S(=O)(=O)c3cccs3)c3ccccc3C2=O)c(C)c1	1.3	1.5	2.9	2.0	2.2
COc1cc(C(=O)NCCOc2cccc(C)c2)c(Br)c(OC)c1OC	n	n	x	x	x
CN1CCc2c(sc3nc(SCC(=O)N4CCOCC4)nc(N)c23)C1	n	n	n	n	n
Cc1cc(NC(=O)CSc2nnc3c(C)cc4c(C)ccc(C)c4n23)no1	n	n	n	25.7	n
O=C(CSc1nc2ccccc2c(=O)n1CCCN1CCOCC1)Nc1cccc(S(=O)(=O)N2CCCCCC2)c1	n	n	x	x	x
CCOC(=O)c1[nH]c2ccc(OC)cc2c1NC(=O)C(C)N1CCC2(CC1)OCCO2 (configuration not stated)	n	n	n	n	n
Cc1cccc(NC2=C/C(=N/S(=O)(=O)c3cccs3)c3ccccc3C2=O)c1	n	n	x	x	x
COc1cc2nc(C3CC3)n(NC(=O)c3ccc(F)cc3)c(=O)c2cc1OC	n	n	n	n	n
CCOC(=O)Cc1c(C)nc2c(C#N)c[nH]n2c1=O	n	n	n	n	n
Cc1onc(-c2ccccc2)c1C(=O)N1CCN(C)CC1	n	n	n	n	n
CCOC(=O)C1C(=O)C=C(c2ccc([N+](=O)[O-])cc2)CC1c1ccccc1 (configuration not stated)	n	n	x	x	x
Cc1cc(NCCOCCO)n2ncc(-c3ccc(Cl)cc3)c2n1	n	n	n	22	41
CN(C)CCCn1c(SCC(=O)N2c3ccccc3Sc3ccccc32)nc2ccccc2c1=O	1.7	1.6	x	x	x
CCC(C)Oc1ccccc1C1CC(=O)NC2=C1C(=O)CCC2 (configuration not stated)	n	n	x	x	x
Cc1cc(N)n2ncc(-c3ccc(F)cc3)c2n1	n	n	n	n	n
COc1cc(C)c(Cl)cc1S(=O)(=O)n1cnc2ccccc21	n	n	n	40	n
CCN(CC)C(=O)C(=O)N/N=C/c1ccc(C(=O)O)cc1	n	n	x	x	x
O=c1c(C(c2nnnn2C2CCCCC2)N2CCCCC2)coc2ccc(Cl)cc12 (configuration not stated)	n	n	n	18	n
CCC(C)N=Cc1c(NCc2ccco2)nc2c(C)cccn2c1=O (configuration not stated)	n	n	n	n	n
Nc1nc(NC(=O)c2ccccc2)nn1-c1ccccc1	n	n	x	x	x
COc1ccc(-c2csc(NC(=O)c3ccc(S(=O)(=O)N4CCc5ccccc5C4)cc3)n2)cc1	n	n	x	x	x
SMILES	PTEN del growth	bCat KO growth	HUVEC inhibit	H69AR inhibit	Lung fibro prol
COC(=O)Nc1nc2ccc(C(=O)c3ccccc3)cc2[nH]1	x	x	n	33	n
CCOC(=O)/C(=C\c1ccc([N+](=O)[O-])o1)NC(=O)c1ccccc1	n	n	n	n	n
Cc1cccn2c(=O)c(C=NCc3ccco3)c(Nc3ccc(Cl)cc3)nc12	x	x	n	23.0	n
O=C(N/N=C/c1ccc([N+](=O)[O-])s1)c1cccc(Br)c1	n	n	n	38.9	2.6
COC(=O)c1ccc(N(C(=O)c2ccco2)C(C(=O)NC2CCCC2)c2ccco2)cc1 (configuration not stated)	n	n	n	n	n
Cc1cc(C)nc(NC(=O)c2ccc([N+](=O)[O-])o2)n1	n	4.2	x	x	x
Nc1c2c(nc3ccc(Br)cc13)N(Cc1ccccc1)CC2	n	n	x	x	x
Cc1sc2ncnc(Sc3nnc4sc5ccccc5n34)c2c1C	n	n	n	34.7	n
CCOc1cccc2cc(-c3csc(NC(=O)CCC(=O)N4CCC(C)CC4)n3)c(=O)oc12	n	n	28.0	17.6	21.6
